{"source": "paper PMC11102597", "about": "(Molecular cell, 2023)", "molecules": {"B1": {"name": "Acb2 from P. aeruginosa phage PaMx33 (natural protein, Pseudomonas aeruginosa phage PaMx33, UniProt A0A1C8HPQ3 1-93, looked up)", "chain": "MDNQHKKIKGYRDLSQEEIDMMNRVKELGSQFEKLIQDVSDHLRGQYNASLHNRDEITRIANAEPGRWLAIGKTDIQTGMMAIIRAIAQPDSF"}, "B2": {"name": "WT Acb2: anti-CBASS protein Acb2 from P. aeruginosa phage PaMx33, cyclic oligonucleotide sponge (protein)", "chain": "B1 chain", "modifications": "left off: His6-SUMO, end not stated, cleaved"}}, "key": {"[1]": {"target": "T1, Acb2 protein (PaMx33-Acb2) (Pseudomonas phage PaMx33, UniProt A0A1C8HPQ3)", "assay": "Native gel", "type": "binding, P. aeruginosa phage PaMx33", "conditions": "WT PaMx33-Acb2 14.3 μM"}, "PaMx33-Acb2 [2]": {"target": "T2, PaMx33-Acb2 (Pseudomonas phage PaMx33, UniProt A0A1C8HPQ3)", "assay": "biochemical", "type": "binding", "conditions": "for binding to Acb2 (ITC): WT PaMx33-Acb2"}, "[3]": {"target": "T1, Acb2 protein (PaMx33-Acb2)", "conditions": "Figure S1A–B; cited from earlier work"}, "CHI14-Acb2 [4]": {"target": "T3, CHI14-Acb2 (Serratia phage CHI14, UniProt A0A1Z1LXK7)", "T3 sequence (A0A1Z1LXK7 1-96)": "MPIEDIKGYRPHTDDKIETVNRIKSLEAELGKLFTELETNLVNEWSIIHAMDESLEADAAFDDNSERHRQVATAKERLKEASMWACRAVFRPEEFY", "assay": "ITC binding to CHI14-Acb2"}, "PaMx33-Acb2 [5]": {"target": "T2, PaMx33-Acb2", "conditions": "WT Acb2; cited from earlier work"}, "K26A Acb2 mutant [6]": {"target": "T4, K26A Acb2 mutant (Pseudomonas phage PaMx33, UniProt A0A1C8HPQ3, K26A)", "T4 sequence (A0A1C8HPQ3 whole entry K26A)": "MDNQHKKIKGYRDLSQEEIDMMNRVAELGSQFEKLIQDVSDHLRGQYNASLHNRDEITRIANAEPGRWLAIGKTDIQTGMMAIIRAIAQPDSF", "conditions": "method not stated here; cited from earlier work"}, "T4-Acb2": {"target": "T4-Acb2 (Enterobacteria phage T4, UniProt P13314)", "sequence (P13314 whole entry)": "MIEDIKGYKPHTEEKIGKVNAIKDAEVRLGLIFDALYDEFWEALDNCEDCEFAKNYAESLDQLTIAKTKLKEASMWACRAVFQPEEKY", "assay": "ITC binding to T4-Acb2", "design": "species or system Escherichia phage T4"}, "JBD67-Acb2": {"target": "JBD67-Acb2 (Pseudomonas phage JBD67, UniProt P0DX89)", "sequence (P0DX89 whole entry)": "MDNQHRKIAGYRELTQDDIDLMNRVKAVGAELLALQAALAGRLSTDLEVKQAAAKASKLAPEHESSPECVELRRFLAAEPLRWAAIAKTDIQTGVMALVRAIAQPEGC", "assay": "ITC binding to JBD67-Acb2", "design": "species or system P. aeruginosa phage JBD67"}, "CHI14-Acb2 [7]": {"target": "T3, CHI14-Acb2", "assay": "Native gel shift assay with CHI14-Acb2", "type": "binding", "outline": "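Recombinant Acb2, expressed in E. coli BL21 (DE3) with 12 h induction at 18°C, was purified as a His6-SUMO fusion on Ni-NTA, cut with Ulp1, then gel-filtered in 10 mM Tris-HCl pH 8.0, 500 mM NaCl, 5 mM DTT. Protein (14.3 μM) was preincubated 10 min at 18°C with cyclic dinucleotides (1.8, 3.6, 7.2 μM). Samples were run on 5% native polyacrylamide gels and stained with Coomassie blue.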"}, "Y11A Acb2 mutant [8]": {"target": "T5, Y11A Acb2 mutant (Pseudomonas phage PaMx33, UniProt A0A1C8HPQ3, Y11A)", "T5 sequence (A0A1C8HPQ3 whole entry Y11A)": "as the sequence (A0A1C8HPQ3 whole entry K26A) above, with Y11A, A26K counted along it", "conditions": "method not stated here; cited from earlier work"}, "Y11A Acb2 mutant [9]": {"target": "T5, Y11A Acb2 mutant", "assay": "Native gel shift assay with Acb2 Y11A mutant", "type": "binding, P. aeruginosa phage PaMx33"}, "Acb2 R67A mutant": {"target": "T6, Acb2 R67A mutant (Pseudomonas phage PaMx33, UniProt A0A1C8HPQ3, R67A)", "T6 sequence (A0A1C8HPQ3 1-93 R67A)": "B1 chain with R67A", "assay": "ITC binding to PaMx33-Acb2 R67A mutant", "design": "species or system P. aeruginosa phage PaMx33", "conditions": "in vitro"}, "PaMx33-Acb2 [10]": {"target": "T2, PaMx33-Acb2", "assay": "HPLC analysis of cA3 binding and release by Acb2", "design": "species or system P. aeruginosa phage PaMx33"}, "Acb2 T74A mutant": {"target": "T7, Acb2 T74A mutant (Pseudomonas phage PaMx33, UniProt A0A1C8HPQ3, T74A)", "T7 sequence (A0A1C8HPQ3 1-93 T74A)": "B1 chain with T74A", "assay": "ITC binding to PaMx33-Acb2 T74A mutant", "design": "species or system P. aeruginosa phage PaMx33"}, "NucC [11]": {"target": "NucC (Pseudomonas aeruginosa, UniProt P0DTF8)", "assay": "In vitro NucC activity assay", "type": "biochemical, P. aeruginosa strain ATCC 27853 (Pa278)", "conditions": "cA3 5 nM"}, "K26A Acb2 mutant [12]": {"target": "T4, K26A Acb2 mutant", "assay": "Native gel shift assay with Acb2 K26A mutant", "type": "binding, P. aeruginosa phage PaMx33"}, "D61R mutant of T4-Acb2": {"target": "T8, D61R mutant of T4-Acb2 (Enterobacteria phage T4, UniProt P13314, D61R)", "T8 sequence (P13314 1-88 D61R)": "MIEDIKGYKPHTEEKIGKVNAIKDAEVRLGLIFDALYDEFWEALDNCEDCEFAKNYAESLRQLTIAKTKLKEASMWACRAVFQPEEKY", "assay": "ITC binding to T4-Acb2 D61R mutant", "design": "species or system Escherichia phage T4"}, "crystal structure": {"target": "the molecule itself", "assay": "crystal structure"}, "NucC [13]": {"target": "T9, NucC (Pseudomonas aeruginosa, UniProt P0DTF8)", "T9 sequence (P0DTF8 whole entry, looked up)": "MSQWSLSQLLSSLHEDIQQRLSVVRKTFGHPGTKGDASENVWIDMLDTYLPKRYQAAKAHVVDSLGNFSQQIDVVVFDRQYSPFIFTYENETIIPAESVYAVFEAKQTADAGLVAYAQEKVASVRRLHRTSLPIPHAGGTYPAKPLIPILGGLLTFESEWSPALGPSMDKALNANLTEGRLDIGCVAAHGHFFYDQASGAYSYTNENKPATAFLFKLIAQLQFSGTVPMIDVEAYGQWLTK", "assay": "In vitro NucC activity assay", "type": "biochemical, P. aeruginosa strain ATCC 27853 (Pa278)", "conditions": "NucC 10 nM, cA3 5 nM, Acb2 50 nM"}}, "note": "Numbering of substitutions follows the chain as printed. Like-named read-outs stand apart in the source and are kept apart here."}
{"molecule": "Nc1nc2c(ncn2[C@@H]2O[C@@H]3COP(=O)(O)O[C@@H]4[C@H](O)[C@@H](COP(=O)(O)O[C@H]3[C@H]2O)O[C@H]4n2cnc3c(N)ncnc32)c(=O)[nH]1", "note": "[3’,2’-cGAMP]", "values": [{"measurement": "shift of the Acb2 protein / binding (native gel)", "setting": "[1]", "result": "significant shift"}, {"measurement": "Kd", "setting": "PaMx33-Acb2 [2]", "result": "~298", "unit": "nM"}]}
{"molecule": "Nc1ncnc2c1ncn2[C@@H]1O[C@@H]2COP(=O)(O)O[C@H]3[C@@H](O)[C@H](n4cnc5c(N)ncnc54)O[C@@H]3COP(=O)(O)O[C@H]2[C@H]1O", "note": "[3’,3’-cAA, c-di-AMP]", "values": [{"measurement": "binding to Acb2 (previous work)", "setting": "[3]", "result": "binds"}]}
{"molecule": "Nc1nc2c(ncn2[C@@H]2O[C@@H]3COP(=O)(O)O[C@H]4[C@@H](O)[C@H](n5cnc6c(N)ncnc65)O[C@@H]4COP(=O)(O)O[C@H]3[C@H]2O)c(=O)[nH]1", "note": "[3’,3’-cGAMP]", "values": [{"measurement": "Kd", "setting": "CHI14-Acb2 [4]", "result": "~62.4", "unit": "nM"}, {"measurement": "Kd", "setting": "PaMx33-Acb2 [5]", "result": "~87", "unit": "nM"}, {"measurement": "binding to K26A Acb2 mutant", "setting": "K26A Acb2 mutant [6]", "result": "lose their binding"}, {"measurement": "Kd", "setting": "T4-Acb2", "result": "~84.4", "unit": "nM"}, {"measurement": "Kd", "setting": "JBD67-Acb2", "result": "~99", "unit": "nM"}, {"measurement": "shift of the CHI14-Acb2 protein (native gel)", "setting": "CHI14-Acb2 [7]", "result": "almost no shift"}, {"measurement": "binding to Acb2 (previous work)", "setting": "[3]", "result": "binds"}, {"measurement": "binding to Y11A Acb2 mutant", "setting": "Y11A Acb2 mutant [8]", "result": "lose their binding"}]}
{"molecule": "Nc1nc2c(ncn2[C@@H]2O[C@@H]3COP(=O)(O)O[C@H]4[C@@H](O)[C@H](n5ccc(=O)[nH]c5=O)O[C@@H]4COP(=O)(O)O[C@H]3[C@H]2O)c(=O)[nH]1", "note": "[3’,3’-cUG, 3’,3’-c-UMP-GMP]", "values": [{"measurement": "binding to Acb2 (previous work)", "setting": "[3]", "result": "binds"}]}
{"molecule": "O=c1ccn([C@@H]2O[C@@H]3COP(=O)(O)O[C@H]4[C@@H](O)[C@H](n5ccc(=O)[nH]c5=O)O[C@@H]4COP(=O)(O)O[C@H]3[C@H]2O)c(=O)[nH]1", "note": "[3’,3’-cUU, 3’,3’-c-di-UMP]", "values": [{"measurement": "binding to Acb2 (previous work)", "setting": "[3]", "result": "binds"}]}
{"molecule": "Nc1ncnc2c1ncn2[C@@H]1O[C@@H]2COP(=O)(O)O[C@H]3[C@@H](O)[C@H](n4cnc5c(N)ncnc54)O[C@@H]3COP(=O)(O)O[C@H]3[C@@H](O)[C@H](n4cnc5c(N)ncnc54)O[C@@H]3COP(=O)(O)O[C@H]2[C@H]1O", "note": "[cA3, 3’3’3’-cyclic AMP-AMP-AMP]", "values": [{"measurement": "binding (ITC)", "setting": "CHI14-Acb2 [4]; CHI14-Acb2", "result": "does not bind"}, {"measurement": "shift of the Acb2 protein / binding (native gel)", "setting": "[1]", "result": "significant shift"}, {"measurement": "binding / shift (native gel)", "setting": "Y11A Acb2 mutant [9]", "result": "significant shift"}, {"measurement": "Kd", "setting": "PaMx33-Acb2 [2]", "result": "~1.5", "unit": "nM"}, {"measurement": "binding (ITC)", "setting": "T4-Acb2; T4-Acb2", "result": "does not bind"}, {"measurement": "Kd", "setting": "JBD67-Acb2", "result": "~3.5", "unit": "nM"}, {"measurement": "binding (ITC)", "setting": "Acb2 R67A mutant", "result": "abolished"}, {"measurement": "remaining cA3 after incubation with Acb2 (HPLC)", "setting": "PaMx33-Acb2 [10]; 40 μM Acb2, 4 μM cA3", "result": "depletes any detectable molecules"}, {"measurement": "cA3 after proteolysis of Acb2 (HPLC)", "setting": "PaMx33-Acb2 [10]; proteinase K treatment", "result": "released back into the buffer unmodified"}, {"measurement": "Kd", "setting": "Acb2 T74A mutant", "result": "~291", "unit": "nM"}, {"measurement": "DNA cleavage activity of NucC", "setting": "NucC [11]; NucC 10 nM", "result": "activates"}, {"measurement": "NucC activity with cA3 released after proteolysis of WT Acb2", "setting": "NucC [11]; Acb2 50 nM, proteinase K 1 μM", "result": "again activated"}, {"measurement": "binding / shift (native gel)", "setting": "K26A Acb2 mutant [12]", "result": "significant shift"}, {"measurement": "binding (ITC)", "setting": "D61R mutant of T4-Acb2", "result": "unable to bind"}]}
{"molecule": "Nc1ncnc2c1ncn2[C@@H]1O[C@@H]2COP(=O)(O)O[C@H]3[C@@H](O)[C@H](n4cnc5c(N)ncnc54)O[C@@H]3COP(=O)(O)O[C@H]3[C@@H](O)[C@H](n4cnc5c(N)ncnc54)O[C@@H]3COP(=O)(O)O[C@H]3[C@@H](O)[C@H](n4cnc5c(N)ncnc54)O[C@@H]3COP(=O)(O)O[C@H]3[C@@H](O)[C@H](n4cnc5c(N)ncnc54)O[C@@H]3COP(=O)(O)O[C@H]3[C@@H](O)[C@H](n4cnc5c(N)ncnc54)O[C@@H]3COP(=O)(O)O[C@H]2[C@H]1O", "note": "[cA6]", "values": [{"measurement": "shift of the Acb2 protein / binding (native gel)", "setting": "[1]", "result": "does not shift"}]}
{"molecule": "Nc1nc2c(ncn2[C@@H]2O[C@@H]3COP(=O)(O)O[C@H]4[C@@H](O)[C@H](n5cnc6c(N)ncnc65)O[C@@H]4COP(=O)(O)O[C@H]4[C@@H](O)[C@H](n5cnc6c(N)ncnc65)O[C@@H]4COP(=O)(O)O[C@H]3[C@H]2O)c(=O)[nH]1", "note": "[cAAG, 3’3’3’-cAAG]", "values": [{"measurement": "shift of the Acb2 protein / binding (native gel)", "setting": "[1]", "result": "significant shift"}, {"measurement": "Kd", "setting": "PaMx33-Acb2 [2]", "result": "~2.7", "unit": "nM"}]}
{"molecule": "Nc1ccn([C@@H]2O[C@@H]3COP(=O)(O)O[C@H]3[C@H]2O)c(=O)n1", "note": "[cCMP]", "values": [{"measurement": "shift of the Acb2 protein / binding (native gel)", "setting": "[1]", "result": "does not bind"}, {"measurement": "binding to Acb2 (ITC)", "setting": "PaMx33-Acb2 [2]", "result": "does not bind"}]}
{"molecule": "O=c1ccn([C@@H]2O[C@@H]3COP(=O)(O)O[C@H]3[C@H]2O)c(=O)[nH]1", "note": "[cUMP]", "values": [{"measurement": "shift of the Acb2 protein / binding (native gel)", "setting": "[1]", "result": "does not bind"}, {"measurement": "binding to Acb2 (ITC)", "setting": "PaMx33-Acb2 [2]", "result": "does not bind"}]}
{"molecule": "B1", "values": [{"measurement": "stoichiometry N", "setting": "crystal structure", "result": 6}]}
{"molecule": "B2", "values": [{"measurement": "effect on cA3-activated NucC activity", "setting": "NucC [13]", "result": "significantly decreased"}]}
